The results in this text go back to ChEMBL document CHEMBL4219167, “Disulfiram-based disulfides as narrow-spectrum antibacterial agents” (Bioorg Med Chem Lett, 2018).

Converted amounts (≈) assume the structure as drawn. Some results are limits rather than exact numbers.

Assay [1] concerns Staphylococcus aureus. In words: Antibacterial activity against vancomycin-resistant Staphylococcus aureus HIP14300 after 20 hrs by broth microdilution assay. The note with it: HIP14300, 20 h. It is filed as functional.
Assay [2] deals with Streptococcus pyogenes. Put plainly: Antibacterial activity against Streptococcus pyogenes H293 after 20 hrs by broth microdilution assay. It is filed as functional. The note with it: H293, 20 h.
In assay [3] the test system is Enterococcus faecium. In words: Antibacterial activity against vancomycin-resistant Enterococcus faecium ATCC 700221 after 20 hrs by broth microdilution assay. The class given is functional. Conditions: ATCC 700221, 20 h. The essentials:
(§1)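 Brain heart infusion broth at 37°C; E. faecium under 5% CO2. Cells at 0.5 McFarland are diluted 1:100 and exposed to serial dilutions (DMSO stocks 1 mM or 1 mg/mL; controls in water).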
A general note: Dilution methods test growth across graded concentrations, often in twofold steps.

Assay [4] deals with Staphylococcus aureus. Put plainly: Antibacterial activity against methicillin-resistant Staphylococcus aureus COL after 20 hrs by broth microdilution assay. It is filed as functional.
The test system of assay [5] is Streptococcus agalactiae. Put plainly: Antibacterial activity against Streptococcus agalactiae SGBS005 after 20 hrs by broth microdilution assay. It is filed as functional. Conditions: SGBS005, 20 h.
For assay [6], the system named is Streptococcus pneumoniae. In words: Antibacterial activity against Streptococcus pneumoniae TCH8431 after 20 hrs by broth microdilution assay. The class given is functional. The note with it: TCH8431, 20 h.
In assay [7] the test system is Staphylococcus aureus. Put plainly: Antibacterial activity against vancomycin-intermediate resistant Staphylococcus aureus AR-217 after 20 hrs by broth microdilution assay. It is filed as functional. The note with it: AR-217, 20 h.
Assay [8] deals with Staphylococcus epidermidis. Put plainly: Antibacterial activity against vancomycin-intermediate resistant Staphylococcus epidermidis NRS6 after 20 hrs by broth microdilution assay. The class given is functional. Conditions: NRS6, 20 h.
The test system of assay [9] is Francisella tularensis. Put plainly: Antibacterial activity against Francisella tularensis Utah 112 after 20 hrs by broth microdilution assay. Conditions: Utah 112, 20 h. The class given is functional.
Assay [10] has as its system Burkholderia cepacia. In words: Antibacterial activity against Burkholderia cepacia UCB 717 after 20 hrs by broth microdilution assay. It is filed as functional. Conditions: UCB 717, 20 h. The essentials: (§2)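 Medium is tryptic soy broth, 37°C. Overnight culture is adjusted to 0.5 McFarland, diluted 1:100 and exposed to serial dilutions (test agents from 1 mM or 1 mg/mL DMSO stocks; control antibiotics in water). Incubation lasts 20 h. MIC is the lowest concentration with no visible growth.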

The test system of assay [11] is Bacillus anthracis. In words: Antibacterial activity against Bacillus anthracis Ames 35 after 20 hrs by broth microdilution assay. The class given is functional. Conditions: Ames 35, 20 h.
Assay [12] relates to Yersinia pestis. Put plainly: Antibacterial activity against Yersinia pestis Kim D2 after 20 hrs by broth microdilution assay. It is filed as functional. Conditions: Kim D2, 20 h.
The subject of assay [13] is Citrobacter freundii. In words: Antibacterial activity against Citrobacter freundii 4_7_47CFAA after 20 hrs by broth microdilution assay. It is filed as functional. The essentials: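 Brucella broth, 37°C, 5% CO2. Inoculum is 0.5 McFarland diluted 1:100, with serial drug dilutions from DMSO stocks (1 mM or 1 mg/mL) and control antibiotics in water.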
Assay [14] deals with Proteus mirabilis. In words: Antibacterial activity against Proteus mirabilis HM-752 after 20 hrs by broth microdilution assay. It is filed as functional. The note with it: HM-752, 20 h. Put shortly:
as §2

Assay [15] concerns Klebsiella pneumoniae. Put plainly: Antibacterial activity against Klebsiella pneumoniae 700603 after 20 hrs by broth microdilution assay. The class given is functional. The note with it: Klebsiella pneumoniae, 700603, 20 h. The essentials: as §2
The subject of assay [16] is Salmonella typhi. In words: Antibacterial activity against Salmonella typhi Ty2 after 20 hrs by Todd Hewitt broth broth microdilution method. The class given is functional, Salmonella enterica subsp. enterica serovar Typhi str. Ty2. Conditions: Salmonella enterica.
Assay [17] relates to Rhodococcus erythropolis. Put plainly: Antibacterial activity against Rhodococcus erythropolis SK121 after 20 hrs by broth microdilution assay. It is filed as functional. The note with it: SK121, 20 h. The essentials:
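R. erythropolis grown in brain heart infusion broth at 30°C. A 0.5 McFarland suspension diluted 1:100 is treated with serial dilutions from 1 mM or 1 mg/mL DMSO stocks; control antibiotics are in water.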

In assay [18] the test system is Shigella dysenteriae. Put plainly: Antibacterial activity against Shigella dysenteriae Newcastle 1934 after 20 hrs by broth microdilution assay. The class given is functional. The note with it: Newcastle 1934, 20 h. The essentials:
as §2

Assay [19] relates to Acinetobacter baumannii. In words: Antibacterial activity against Acinetobacter baumannii AB5075 after 20 hrs by broth microdilution assay. It is filed as functional. Conditions: AB5075, 20 h.
For assay [20], the system named is Yersinia pestis. Put plainly: Antibacterial activity against Yersinia pestis Kuma D7 after 20 hrs by broth microdilution assay. The class given is functional. The note with it: Kuma D7, 20 h.
Assay [21] concerns Bacillus anthracis. Put plainly: Antibacterial activity against Bacillus anthracis UM23-1 after 20 hrs by broth microdilution assay. It is filed as functional. Conditions: UM23-1, 20 h.
In assay [22] the test system is Bacillus anthracis. Put plainly: Antibacterial activity against Bacillus anthracis Sterne 34F2 after 20 hrs by broth microdilution assay. The class given is functional. Conditions: Sterne 34F2, 20 h.
The test system of assay [23] is Burkholderia multivorans. In words: Antibacterial activity against Burkholderia multivorans CF2 after 20 hrs by broth microdilution assay. It is filed as functional. The note with it: CF2, 20 h. The essentials:
as §2

Assay [24] deals with Pseudomonas aeruginosa. In words: Antibacterial activity against Pseudomonas aeruginosa ATCC 15442 after 20 hrs by broth microdilution assay. The class given is functional. Conditions: ATCC 15442, 20 h. The essentials: as §2
Assay [25] deals with Listeria monocytogenes. Put plainly: Antibacterial activity against Listeria monocytogenes Gibson after 20 hrs by broth microdilution assay. The class given is functional. The essentials: as §1
Assay [26] has as its system Corynebacterium striatum. In words: Antibacterial activity against Corynebacterium striatum FS-1 after 20 hrs by broth microdilution assay. The class given is functional. Conditions: FS-1, 20 h.
The subject of assay [27] is Escherichia coli. Put plainly: Antibacterial activity against Escherichia coli DC10B after 20 hrs by broth microdilution assay. The class given is functional. The essentials: as §2
Assay [28] deals with Brucella neotomae. Put plainly: Antibacterial activity against Brucella neotomae 5K33 after 20 hrs by broth microdilution assay. Conditions: 5K33, 20 h. The class given is functional.
Assay [29] has as its system Bacillus cereus. In words: Antibacterial activity against Bacillus cereus Gibson 971 after 20 hrs by broth microdilution assay. The note with it: Gibson 971, 20 h. The class given is functional.
Assay [30] concerns Vibrio cholerae. Put plainly: Antibacterial activity against Vibrio cholerae TS D4 after 20 hrs by Todd Hewitt broth broth microdilution method. Conditions: TS D4, 20 h. It is filed as functional.
The subject of assay [31] is Bacillus anthracis. In words: Antibacterial activity against Bacillus anthracis Weybridge after 20 hrs by broth microdilution assay. It is filed as functional.
The subject of assay [32] is Yersinia enterocolitica. Put plainly: Antibacterial activity against Yersinia enterocolitica WA-314 after 20 hrs by broth microdilution assay. The class given is functional. The note with it: WA-314, 20 h. The essentials:
(§3)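 Yersinia cultured in tryptic soy broth at 28°C. A 0.5 McFarland suspension diluted 1:100 receives serial dilutions of agents from 1 mM or 1 mg/mL DMSO stocks; control antibiotics are in water.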

The subject of assay [33] is Yersinia pseudotuberculosis. In words: Antibacterial activity against Yersinia pseudotuberculosis P61 after 20 hrs by broth microdilution assay. It is filed as functional. Conditions: P61, 20 h. Put shortly: as §3
The subject of assay [34] is Micrococcus luteus. In words: Antibacterial activity against Micrococcus luteus SK58 after 20 hrs by broth microdilution assay. The class given is functional. The note with it: SK58, 20 h.

The term MIC denotes the lowest concentration that inhibits growth of the organism. High values mean weaker potency, low ones greater potency. Consider `CCN(CC)C(=S)SSc1ccccc1`, for which the MIC is 16 µM (≈ 4.12 µg/mL) in assay [1]; above 32 µM in assay [2]; above 32 µM in assay [3]; 32 µM (≈ 8.24 µg/mL) in [4]; above 32 µM in assay [5]; above 32 µM in assay [6]. The minimal inhibitory concentration (MIC) in assay [7] and in assay [8] was 16 µM (≈ 4.12 µg/mL) each time.
For `CCN(CC)C(=S)SSC1CCCC1`, the minimum inhibitory concentration (MIC) was 32 µM (≈ 7.98 µg/mL) in [1]; 32 µM (≈ 7.98 µg/mL) in assay [2]; above 32 µM in assay [3]; 32 µM (≈ 7.98 µg/mL) in [4]; above 32 µM in [5]; above 32 µM in assay [6]. The minimum inhibitory concentration (MIC) worked out at 16 µM (≈ 3.99 µg/mL) in assay [7] and 32 µM (≈ 7.98 µg/mL) in assay [8].
In the case of `CCCCCSSC(=S)N(CC)CC`, the MIC in assay [9] is 32 µM (≈ 8.05 µg/mL); in [10], above 32 µM; in assay [11], 4 µM (≈ 1.01 µg/mL); in assay [12], 32 µM (≈ 8.05 µg/mL); in assay [13], above 32 µM; in assay [14], above 32 µM. Also, the MIC in assay [1] was 16 µM (≈ 4.02 µg/mL); in [15] it was above 32 µM; in assay [16] it was above 32 µM; in [2], above 32 µM; in assay [17], 16 µM (≈ 4.02 µg/mL); in assay [18], above 32 µM. Moreover, the MIC was above 32 µM in assay [3]; above 32 µM in assay [19]; 32 µM (≈ 8.05 µg/mL) in assay [20]; 4 µM (≈ 1.01 µg/mL) in assay [21]; 16 µM (≈ 4.02 µg/mL) in [4]; 4 µM (≈ 1.01 µg/mL) in [22]. Moreover, the MIC in assay [23] was above 32 µM; in [24] it was above 32 µM; in assay [5], above 32 µM; in assay [25] it was 8 µM (≈ 2.01 µg/mL); in assay [26], 32 µM (≈ 8.05 µg/mL); in assay [6], above 32 µM. Besides, the MIC in [27] is above 32 µM; in [28] it was 32 µM (≈ 8.05 µg/mL); in assay [29], 1 µM (≈ 0.251 µg/mL); in [30], above 32 µM; in [31] it was 8 µM (≈ 2.01 µg/mL); in assay [7], 8 µM (≈ 2.01 µg/mL). The MIC in assay [32] is above 32 µM; in [33] it was above 32 µM; in assay [8] it was 8 µM (≈ 2.01 µg/mL); in assay [34] it was 16 µM (≈ 4.02 µg/mL).
In the case of `CCCCSSC(=S)N(CC)CC` [BUTYL DIETHYLCARBAMO(DITHIOPEROXO)THIOATE], the minimum inhibitory concentration (MIC) in assay [1] is 16 µM (≈ 3.8 µg/mL); in assay [2], 32 µM (≈ 7.6 µg/mL); in assay [3] it was above 32 µM; in [4], 16 µM (≈ 3.8 µg/mL); in [5], above 32 µM; in assay [6] it was above 32 µM. For the same molecule, the minimum inhibitory concentration (MIC) worked out at 16 µM (≈ 3.8 µg/mL) in assay [7] and 32 µM (≈ 7.6 µg/mL) in assay [8].
With `CCN(CC)C(=S)SSC(C)C` [ISOPROPYL DIETHYLCARBAMO(DITHIOPEROXO)THIOATE], the MIC in assay [1] is above 32 µM; in [2] it was 32 µM (≈ 7.15 µg/mL); in [3], above 32 µM; in assay [4], above 32 µM; in assay [5], above 32 µM; in assay [6], above 32 µM. The minimal inhibitory concentration (MIC) in [7] is 32 µM (≈ 7.15 µg/mL); in assay [8], above 32 µM.
Turning to `O=C(O)c1cn(C2CC2)c2cc(N3CCNCC3)c(F)cc2c1=O` [CIPROFLOXACIN], the MIC in assay [9], in [12], in assay [13], in [14], in assay [16] and in [17] was at most 0.5 µM throughout. Moreover, the MIC in [19] was at most 0.5 µM; in [20] it was at most 0.5 µM; in assay [23], 8 µM (≈ 2.65 µg/mL); in assay [26], above 32 µM; in assay [27], at most 0.5 µM; in [30], at most 0.5 µM. This molecule came in with an MIC in [33] of at most 0.5 µM.
